Published values collected from several papers.
PTGS1: Prostaglandin G/H synthase 1 (PTGS1, Ovis aries, UniProt P05979)
rep main protease: Replicase polyprotein 1ab, main protease (rep, Porcine epidemic diarrhea virus, UniProt P0C6Y4)
MAP2K2: Dual specificity mitogen-activated protein kinase kinase 2 (MAP2K2, Homo sapiens, UniProt P36507)
ALDH3A1: Aldehyde dehydrogenase, dimeric NADP-preferring (ALDH3A1, Homo sapiens, UniProt P30838)
IPMK: Inositol polyphosphate multikinase (IPMK, Homo sapiens, UniProt Q8NFU5)
rep papain-like protease: Replicase polyprotein 1ab, papain-like protease (rep, Porcine epidemic diarrhea virus, UniProt P0C6Y4)

Structure (SMILES)	target	test	IC50 [µM]
NS(=O)(=O)c1ccc(-n2nc(C(=O)NN3C(=O)CCC3=O)cc2-c2ccccc2)cc1	PTGS1	enzyme activity, inhibitor	7.57
O=C1NC(=O)c2c1c(-c1ccccc1Cl)cc1[nH]c3ccc(O)cc3c21	Serine/threonine-protein kinase WNK3 (WNK3, Homo sapiens, UniProt Q9BYP7)	enzyme activity, inhibitor	1.49
COc1ccc(N2CCN(Cc3cn4c(-c5ccc(Br)cc5)nnc4s3)CC2)cc1	Aifm2 (Mus musculus, UniProt Q8BUE4, L360F)	enzyme activity, inhibitor, absorbance	~0.518
Cc1ccc(S(=O)(=O)[N](Nc2ccc([N+](=O)[O-])cc2[N+](=O)[O-])[Sn]([Cl])[Cl])cc1	PTGS1	enzyme activity, inhibitor	45.9
CC(=NNC(=O)c1cc(-c2ccccc2)n(-c2ccc(S(N)(=O)=O)cc2)n1)c1ccc(Br)cc1	PTGS1	enzyme activity, inhibitor	3.14
CN(C)c1ccc(C(=O)NCc2cc(O)c(O)c(Br)c2)cc1	rep main protease	enzyme activity, inhibitor, FRET	7.61
C=CC(=O)N1CCC(CNc2ncnc(N)c2-c2ccc(Oc3ccccc3)cc2)CC1	MAP2K2	enzyme activity, inhibitor	> 5
NS(=O)(=O)c1ccc(-n2nc(C(=O)NN=Cc3ccc(O)cc3)cc2-c2ccccc2)cc1	PTGS1	enzyme activity, inhibitor	3.84
O=C(NCc1cc(O)c(O)c(Br)c1)c1nccs1	rep main protease	enzyme activity, inhibitor, FRET	2.52
CC#CC(=O)N[C@H]1CCCN(c2c(F)cc(C(N)=O)c3[nH]c(C)c(C)c23)C1	MAP2K2	enzyme activity, inhibitor	> 5
OC[C@H]1O[C@@H](Oc2ccc(O)c3cccc(O)c23)[C@H](O)[C@@H](O)[C@@H]1O	ALDH3A1	enzyme activity, inhibitor, fluorescence	< 10
COc1cccc(CNc2nc(NC3CCN(C(=O)c4ccccc4)CC3)c3nc[nH]c3n2)c1	IPMK	enzyme activity, inhibitor	9
NS(=O)(=O)c1ccc(-n2nc(C(=O)NN=Cc3ccccc3O)cc2-c2ccccc2)cc1	PTGS1	enzyme activity, inhibitor	3.91
CN1CCC(CNc2ccc3ncc(-c4cccc(OC(F)(F)F)c4)n3n2)CC1	D(1A) dopamine receptor (DRD1, Homo sapiens, UniProt P21728)	cAMP, antagonist	6.66
Nc1ncnc2c1ncn2[C@@H]1C(F)=C(CO)[C@@H](O)[C@H]1O	Adenosylhomocysteinase (AHCY, Homo sapiens, UniProt P23526)	enzyme activity, inhibitor	0.15
COc1ccc(C(=O)NCc2cc(Br)c(OC)c(OC)c2)cc1	rep main protease	enzyme activity, inhibitor, FRET	5.19
COc1cc(C=NNC(=O)c2cc(-c3ccccc3)n(-c3ccc(S(N)(=O)=O)cc3)n2)cc(OC)c1OC	PTGS1	enzyme activity, inhibitor	7.21
CCC(C(=O)NCc1cc(O)c(O)c(Br)c1)c1ccccc1 (stereo not shown)	rep papain-like protease	enzyme activity, inhibitor, FRET	10.6
C=C1CC/C=C(\C)CC[C@@H]2[C@@H]1CC2(C)C	Transient receptor potential cation channel subfamily V member 1, non-phosphorylated (TRPV1, Homo sapiens, UniProt Q8NER1)	ion current, patch clamp	0.587
O=C(NCc1cc(O)c(O)c(Br)c1)c1ccco1	rep main protease	enzyme activity, inhibitor, FRET	12.2
O=C(COC(=O)c1ccccc1Nc1cccc(C(F)(F)F)c1)Nc1ccc(F)cc1	PTGS1	enzyme activity, inhibitor	151
NS(=O)(=O)c1ccc(-n2nc(-c3nnc(S)o3)cc2-c2ccccc2)cc1	PTGS1	enzyme activity, inhibitor	7.78
CC(=O)Oc1cccc(C(=O)NCc2cc(O)c(O)c(Br)c2)c1C	rep papain-like protease	enzyme activity, inhibitor, FRET	2.76
COc1cc(NC(=O)c2cnn(-c3ccc([N+](=O)[O-])cc3)c2C(F)(F)F)cc(OC)c1OC	PTGS1	enzyme activity, inhibitor	4.51
COc1ccc(C(=O)NCc2cc(O)c(O)c(Br)c2)cc1	rep papain-like protease	enzyme activity, inhibitor, FRET	2.46
COc1cccc(CNc2nc(NC3CCN(Cc4ccccc4)CC3)c3nc[nH]c3n2)c1	IPMK	enzyme activity, inhibitor	2
COc1cc(CNC(=O)c2ccccc2C)cc(Br)c1OC	rep main protease	enzyme activity, inhibitor, FRET	6.79
COc1nc2ccc(Br)cc2cc1[C@@H](c1ccccc1)[C@@](O)(CCN(C)C)c1cccc2ccccc12	ALDH3A1	enzyme activity, inhibitor, fluorescence	< 10
